Hits are enriched below; roughly 2.3% of the tested compounds scored in any of these assays.
MsrA inhibitor: bovine MsrA inhibition; inhibition, % at 15.5 µM; purified bovine MsrA, absorbance read-out; 0.75% of 360,000 active;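 further: 0% = vehicle wells with enzyme and 100% = reference inhibitor wells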
bovine MsrA act: activators of bovine methionine sulfoxide reductase A; 0.3% of 360,000 active; activation, % at 10.6 µM; purified bovine MsrA, absorbance read-out; in the data active means activation above about 7.5%;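 further: 0% = vehicle and 100% = reference activator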
MC4R barr agon: activates human MC4R beta-arrestin recruitment; P32245; U2OS MC4R beta-arrestin complementation, luminescence; percent of melanotan II response, DMSO zero; AID 540308; 0.98% of 360,000 active; activation, % at 8.9 µM;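 active means activation above a per-plate cutoff, the mean activation of sample wells on that plate plus 3 SD, cut at about 8% in these data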
Target sequence (P32245 whole entry, looked up): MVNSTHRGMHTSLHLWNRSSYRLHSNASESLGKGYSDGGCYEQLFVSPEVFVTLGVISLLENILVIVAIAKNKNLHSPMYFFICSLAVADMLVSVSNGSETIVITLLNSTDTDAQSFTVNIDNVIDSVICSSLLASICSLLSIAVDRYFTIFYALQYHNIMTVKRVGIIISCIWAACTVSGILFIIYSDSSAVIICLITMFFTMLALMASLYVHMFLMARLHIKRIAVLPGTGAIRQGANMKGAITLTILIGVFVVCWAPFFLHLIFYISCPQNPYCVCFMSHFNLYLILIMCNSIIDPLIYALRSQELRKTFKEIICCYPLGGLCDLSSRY
MC4R antagonist: antagonists of human melanocortin 4 receptor (MC4R); MC4R-expressing cells, MTII-stimulated cAMP, LANCE TR-FRET; inhibition, % at 6.5 µM; 0.48% of 360,000 active; AID 540295;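 active means inhibition above its plate's cutoff, the mean of tested wells on that plate plus 3 SD, cut at about 29% in these data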;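 further: 0% = Melanotan II alone and 100% = Melanotan II plus saturating MCL0020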
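Assay system: U2OS-MC4R stable cell line; Also added: Melanotan II; Technique: Eu-cAMP/anti-cAMP TR-FRET, emission 671 nm; Times: 30-min compound, 1-h challenge, 1-h detection, room temperature.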
MsrA inh confirm: bovine MsrA inhibition, confirmed; shares compounds with MsrA inhibitor; purified bovine MsrA, absorbance read-out; inhibition, % at 15.5 µM; 41% of 2,300 active;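 further: coupled to thioredoxin reductase with NADPH and selenocystamine and DMSO as substrate; 0% = vehicle only and 100% = full effect of reference inhibitor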
Starred values were filed as active, the others as inactive; nt = not tested or not shown. Unless noted, no stated cut-off is given here; in the data, active means inhibition above about 4.5%; inactive means the rest.

SMILES | MsrA inhibitor | bovine MsrA act | MC4R barr agon | MC4R antagonist | MsrA inh confirm
COc1cccc(C2=N/C(=C\N(C)C)C(=O)O2)c1 | 11* | -8 | 0 | -4 | 7.0*
Cc1nc2ccccn2c1C(=O)N/N=C/c1ccc(CNC(=O)C(=O)Nc2ccccc2)o1 | 2 | -7 | 2 | 8 | nt
CCN(CC)C(=O)c1cc2c(=O)c3cc(Cl)ccc3oc2nc1C | 1 | -4 | -1 | -8 | nt
Cc1[nH]c2ccccc2c1/C=N/NC(=O)c1cccc(F)c1 | 4.8* | -8 | -1 | -10 | 4
N#CC(=Nc1cccc(F)c1)C1=C(O)c2ccccc2C1=O | 5.2* | -9 | nt | nt | 4
COc1ccc(-c2nn(-c3ccccc3)cc2/C=C/C(=O)OCC(=O)Nc2cccc(C#N)c2)cc1 | -2 | -1 | 0 | 4 | nt
C(=N\Nc1nc2ccccc2s1)/c1ccco1 | 6.2* | -15 | 1 | -9 | 5.5*
COc1cccc(-c2cc(NC=O)c3ncc(-c4cccc(C(=O)NCCN(C)C)c4)n3c2)c1 | -1 | -4 | 1 | -13 | nt
Cc1cc2c(cc1C)NC(c1cccnc1)C1=C(CC(C)(C)CC1=O)N2 (stereo unspecified) | 4 | -6 | 0 | 0 | nt
Cc1c(C(=O)N(C)C)sc2nc(-c3ccccn3)[nH]c(=O)c12 | 5.8* | -6 | -3 | 0 | 3
CC(C)(C)C(=O)Nc1sc2c(c1C#N)CCC2 | 5.9* | -4 | 0 | -1 | 4.7*
COc1cc(/C=C2/C(=N)N3C(=NC2=O)SN=C3S(C)(=O)=O)ccc1OC(=O)c1ccco1 | 2 | -2 | -1 | -2 | nt
O=C(COC(=O)c1ccc2[nH]c3c(c2c1)CCCC3)Nc1ccccc1Cl | -1 | -1 | 4 | 12 | nt
CN(N)c1nc(C(F)(F)F)nc2ccccc12 | 1 | -5 | -1 | -2 | nt
NC(=S)N/N=C/C=C/c1ccccc1 | 5.2* | -8 | -2 | -8 | 5
O=C(Nc1nnc(-c2ccncc2)o1)c1ccc(Br)s1 | 5.8* | -2 | -1 | 10 | 3
COc1ccc2nc(NC(C)=O)sc2c1 | 0 | -1 | 0 | -4 | nt
Cc1cc(OC(C)C)c2c(-c3ccccc3)cc(=O)oc2c1 | 26* | -6 | 1 | 4 | 22*
Cc1csc2c(=O)sc(NC(=O)c3ccco3)nc12 | -1 | -5 | -1 | -3 | nt
Cn1cnnc1SC/C(O)=C(\C#N)c1nc2ccccc2[nH]1 | 4.8* | -8 | -1 | 2 | 2
CCC1SC2=NC(C)=C(C(=O)OC)C(c3ccc(C(=O)OC)cc3)N2C1=O (stereo unspecified) | 2 | -2 | 3 | 0 | nt
C=CCN1C(=O)C(CC(=O)O)S/C1=N/N=C/c1ccc(N(CC)CC)cc1 (stereo unspecified) | 5.0* | -3 | 1 | 13 | 3
COc1ccc(-n2c(/C=C(\C)O)nc(=O)c3c(C)cc(C)nc32)cc1 | 5.8* | -4 | 3 | 2 | 4
COc1ccccc1CNC(=O)C(=O)NCC1CCCO1 (stereo unspecified) | 0 | -5 | 0 | 7 | nt
COc1ccccc1/C=N/NC(=O)CN(C1=NS(=O)(=O)c2ccccc21)c1ccccc1 | 6.1* | -9 | -1 | -3 | 1
SMILES | MsrA inhibitor | bovine MsrA act | MC4R barr agon | MC4R antagonist | MsrA inh confirm
CN(C)c1cccc(NC2=CC(=[N+]3CCOCC3)CC(C)(C)C2)c1 | 4.8* | -6 | -3 | 2 | 5.2*
CSc1ccc(S(=O)(=O)NCC(=O)OC(C)C(=O)NCc2ccccc2)cc1[N+](=O)[O-] (stereo unspecified) | 0 | -4 | 0 | 5 | nt
CC1(C(=O)OCC(=O)Nc2ccc(S(=O)(=O)N3CCOCC3)cc2)CC1(Cl)Cl (stereo unspecified) | 1 | -5 | -2 | 10 | nt
CCOC(=O)CC(C)(C)/C(C)=N/Nc1ccc([N+](=O)[O-])cc1[N+](=O)[O-] | 9.8* | -10 | 0 | 0 | 13*
O=C1N/C(=C\c2ccc(O)cc2)C(O)=C1C=NCc1ccccc1 | 4.9* | -4 | -1 | 0 | 4
Cc1cc(CSc2ccc(Cl)cc2)ccc1N | -1 | 0 | -1 | -1 | nt
O=C(CCS(=O)(=O)c1ccc2c(c1)NC(=O)CO2)NCc1ccccc1 | 0 | -3 | -3 | -3 | nt
O=C(O)c1ccccc1NS(=O)(=O)c1ccc(NN=Cc2ccccc2F)c([N+](=O)[O-])c1 | 5.3* | -7 | -1 | 5 | 3
O=C(NCCCNC(=O)c1ccccc1)c1ccccc1 | 0 | -1 | -1 | 4 | nt
COc1ccc(CC(N)c2csc(NC(=O)NCCc3ccccc3)n2)cc1 (stereo unspecified) | -1 | -5 | 1 | -1 | nt
Cc1cc(C(=O)Nc2nnc(C3CCCCC3)s2)no1 | 2 | -3 | -1 | 3 | nt
CCOc1cc(S(=O)(=O)NCC2CCCO2)ccc1F (stereo unspecified) | -1 | -2 | -1 | 5 | nt
CC1Cc2ccccc2N1S(=O)(=O)c1cnc(Cl)c(Cl)c1 (stereo unspecified) | 0 | 0 | -2 | 23 | nt
Cc1cc(O)c(-c2cc(C(=O)Nc3ccc(S(=O)(=O)N4CCOCC4)cc3)[nH]n2)cc1C | 0 | -5 | -2 | 17 | nt
Cc1cc(C)c(S(=O)(=O)/N=C2\C=C(Nc3ccc(C(=O)O)cc3)C(=O)c3ccccc32)c(C)c1 | 19* | -1 | -3 | -3 | 21*
COc1ccc(-c2cnnc(N/N=C/c3ccc(O)c(OC)c3)n2)cc1 | 6.4* | -14 | 0 | -16 | 6.6*
COc1ccc2nc(Nc3nc4cc5c(cc4s3)OCO5)sc2c1 | 4.8* | -7 | 1 | -1 | 3
O=C(c1cc(=O)c2ccccc2o1)N1CCN(c2cccc(Cl)c2)CC1 | -1 | -3 | -1 | 9 | nt
O=C(O)c1cccc2c1-c1c(cccc1[N+](=O)[O-])C2 | 5.9* | -3 | 0 | 6 | 3
Cc1ccc(C(=O)N/N=C/c2ccc(N3CCOCC3)cc2)c(C)c1 | 5.5* | -2 | -2 | 10 | 4
COc1cc(/C=N/Nc2ccc(C(=O)O)cc2)ccc1O | 7.1* | -6 | 2 | -7 | 5.1*
Cc1cc(C)c(S(=O)(=O)N2CCOCC2)c(C)c1N(C)S(=O)(=O)c1ccccc1 | -1 | -3 | 0 | -4 | nt
O=C(c1cnc2sccn2c1=O)N1CCc2ccccc2C1 | 4.8* | -4 | -1 | 6 | 4
O=C1NCCN(Cc2c(F)cccc2Cl)C1CC(=O)N1CCCCO1 (stereo unspecified) | 0 | -15 | 1 | 2 | nt
CC(O)(CS(=O)(=O)Cc1ccccc1)C(=O)Nc1ccc(C(F)(F)F)cc1 (stereo unspecified) | 1 | -4 | 0 | 3 | nt
SMILES | MsrA inhibitor | bovine MsrA act | MC4R barr agon | MC4R antagonist | MsrA inh confirm
CC(C)(C)NC(=O)N1CCC(CO)(Cc2ccccc2Cl)CC1 | -1 | -1 | 0 | -4 | nt
COc1cc(/C=N/NC(=O)c2cc(-c3ccco3)nc3ccccc23)cc(OC)c1O | 4.7* | -7 | -2 | 7 | 3
COc1ccc(-c2cc(C(=O)N/N=C/c3ccc4c(c3)OCO4)c3ccccc3n2)c(OC)c1 | 5.8* | -3 | -1 | 4 | 4
CN(C)c1ccc(NS(=O)(=O)c2ccc(Cl)cc2)cc1 | 1 | -1 | 0 | 13 | nt
CCCc1c(C)nn(C(=O)/C(C#N)=N/Nc2ccccc2[N+](=O)[O-])c1C | 10* | -10 | -3 | -1 | 6.9*
CCOC(=O)c1cc(C)n(CCCN2CCOCC2)c1C | -1 | -6 | -2 | 5 | nt
COc1cc(/C=N/Nc2cc(C)nc(NS(=O)(=O)c3ccc(C)cc3)n2)ccc1O | 5.5* | -8 | 1 | 10 | 5.7*

Assay outcomes (PubChem)
